# NPY2 pot ag = potentiators or agonists of human neuropeptide Y receptor Y2. activation, % at 3.6 µM. actives 0.45% (n = 220,000). cells expressing NPY-Y2, potentiator/agonist read-out. AID 1359; in the data active = activation above about 27%;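 note: cells stimulated with NPY near EC25 plus isoproterenol at EC100; 0% = vehicle plus submaximal agonist and 100% = vehicle plus saturating agonist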
# NPY-Y1 PAM-ag = potentiates or activates human NPY-Y1 receptor | P25929 | NPY-Y1 expressing cells, potentiator/agonist activation | activation, % at 3.6 µM | actives 0.37% (n = 220,000) | AID 1304; in the data active = activation above about 33%, passing the limit was not always enough;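 note: cells stimulated with NPY at EC10 then isoproterenol at EC100; 0% = low agonist plus stimulus and 100% = saturating agonist plus stimulus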
# Target sequence (P25929 whole entry, looked up): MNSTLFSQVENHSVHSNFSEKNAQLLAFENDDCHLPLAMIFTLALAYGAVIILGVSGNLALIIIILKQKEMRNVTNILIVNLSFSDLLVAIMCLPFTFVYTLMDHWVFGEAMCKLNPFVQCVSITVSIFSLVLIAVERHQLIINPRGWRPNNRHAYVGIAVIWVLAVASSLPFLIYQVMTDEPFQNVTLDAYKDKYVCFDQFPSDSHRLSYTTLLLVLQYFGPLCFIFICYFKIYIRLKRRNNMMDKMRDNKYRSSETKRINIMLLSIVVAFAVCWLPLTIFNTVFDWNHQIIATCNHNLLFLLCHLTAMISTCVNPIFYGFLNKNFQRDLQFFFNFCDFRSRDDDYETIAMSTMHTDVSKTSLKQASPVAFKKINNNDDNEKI
# NPY-Y1 antag = blocks the human neuropeptide Y Y1 receptor; HEK293-CNG Y1 cells, membrane potential fluorescence; NPY at EC95, then isoproterenol; inhibition, % at 3.6 µM; AID 1040; actives 1% (n = 200,000); P25929;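 active = inhibition above the campaign mean inhibition of all tested compounds plus 3 SD, cut at about 20% in these data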;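 note: 0% = DMSO wells given NPY plus isoproterenol and 100% = isoproterenol alone without NPY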
#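 Assay system: HEK293 Y1/CNG channel cell line; Doses: single compound dose of 3.6 µM, 0.4% DMSO; Timing: dye 3 h, compound 60 min room temperature, stimulation 45 min; Technique: Membrane-potential fluorescent dye readout; Measure: % inhibition of NPY effect.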
# NPY-Y2 antag = antagonists of human neuropeptide Y receptor Y2; NPY-Y2 expressing cells, antagonist mode; inhibition, % at 2.7 µM; actives 0.99% (n = 140,000); AID 793; in the data active = inhibition above about 17%;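 note: 0% = vehicle with agonist challenge and 100% = reference antagonist with challenge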
# NPY1 antag ctr = antagonizes human NPY-Y1, counter-screen to NPY-Y2 antagonists. actives 19% (n = 710). inhibition, % at 3.6 µM. cell-based NPY-Y1 antagonism counterscreen. shares compounds with NPY-Y2 antag; in the data active = inhibition above about 20%;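 note: cells challenged with NPY then isoproterenol with cAMP sensed through a CNG channel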
# NPY-Y2 ant conf = human NPY-Y2 antagonism, confirmation; actives 32% (n = 710); shares compounds with NPY-Y2 antag; inhibition, % at 2.8 µM; HEK293 NPY-Y2 CNG channel, membrane potential fluorescence;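 active = mean inhibition of triplicate wells above the hit cutoff set in the primary screen, cut at about 17% in these data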;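 note: 0% = DMSO with NPY challenge and 100% = BIIE0246 high control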
# An asterisk follows results filed as active; / = no result shown; ! = not active in a repeat. This is a sample that favours compounds with a hit; in the whole collection about 1.8% have one here.
SMILES,NPY2 pot ag,NPY-Y1 PAM-ag,NPY-Y1 antag,NPY-Y2 antag,NPY1 antag ctr,NPY-Y2 ant conf
CCOC(=O)C1=C2NC(=O)c3ccccc3N2C(=O)C1,6,1,7,/,/,/
Cc1cc2ncn(C(=O)c3c(-c4ccccc4)noc3C)c2cc1C,-2,-5,8,20*,9,9
Cc1ccc(C(=O)CSc2nnc(COc3cc(C)cc(C)c3)o2)cc1,1,-5,7,21*,13,20*
Clc1cccc(CSc2nnc(-c3ccccn3)n2Cc2ccco2)c1,-13,22,-1,20*,12,8
COc1cccc(CNc2nc3ccccc3n2CCN2CCCCC2)c1,-16,-27,14,19*,13,16
CC12CCC(C/C1=N\N=C1\NC(=O)/C(=C\c3ccc(Cl)cc3)S1)C2(C)C (configuration not stated),6,0,4,37*,44*,55*
Cc1ccccc1OCC(O)CN1CCN(c2ccc(Cl)cc2)CC1 (configuration not stated),-39,-32,/,/,/,/
CC(=O)NC1(c2ccccc2)CCN(c2nc(C)cc(C)n2)CC1,-10,-20,15,49*,35*,35*
N#Cc1c(NC(=O)c2cccc(S(=O)(=O)Nc3ccc(C(=O)O)cc3)c2)sc2c1CCCC2,-32,5,/,/,/,/
Cc1ccc(NC(=O)c2ccc3ccccc3n2)cc1S(=O)(=O)N1CCOCC1,-10,-1,2,/,/,/
Cc1nc2ccc(F)cc2cc1C(=O)Nc1ccc(Cl)c(Cl)c1,-12,-3,6,23*,14,31*
CN1CCc2nc3sc(C(=O)C45CC6CC(CC(C6)C4)C5)c(N)c3cc2C1,22,15,3,-1,/,/
NNC(=O)Cn1c(SCc2ccccc2)nc2ccccc21,11,-11,-4,22*,-3,4
COc1cc(NC(=O)CCCl)cc(-n2cnnn2)c1,-2,-6,-3,/,/,/
COc1ccccc1-n1cnnc1SCC(=O)NCC1CCCO1 (configuration not stated),15,0,-1,/,/,/
COc1ccccc1NC(=O)c1ccc(COc2ccc3c(c2)CCC3)cc1,3,-8,4,22*,4,16
Cc1cc(C)c2c(c1)/C(=N/Nc1ccc(S(N)(=O)=O)cc1[N+](=O)[O-])CCC2,-4,13,0,/,/,/
O=C(c1ccccn1)N(Cc1ccco1)C1(C(=O)NC2CCCCC2)CCCCC1,1,2,19,32*,11,6
C/C(=N/NC(=O)c1ccc(C)nc1)c1ccc2c(c1)CCCC2,1,-4,0,/,/,/
COc1ccccc1OCC(O)Cn1c(=N)n(CCN2CCCCC2)c2ccccc21 (configuration not stated),-7,-53,17,45*,31*,39*
CCCn1c(SCC(=O)c2[nH]c(C)c(C(C)=O)c2C)n[nH]c1=O,8,10,/,/,/,/
CC(C)c1ccccc1NC(=O)COC(=O)c1c2c(nc3ccccc13)CCN(Cc1ccccc1)C2,-6,-18,18,19*,17,9
Cc1ccc(N(C)S(=O)(=O)c2cccc(C(=O)Nc3nc4ccccc4[nH]3)c2)cc1,-17,-2,10,23*,42*,20*
O=C(Nc1cccn(Cc2c(Cl)cccc2Cl)c1=O)c1c(Cl)cccc1Cl,11,4,9,20*,12,9
O=C(/C=C/c1ccco1)Nc1cccnc1Cl,3,14,/,/,/,/
SMILES,NPY2 pot ag,NPY-Y1 PAM-ag,NPY-Y1 antag,NPY-Y2 antag,NPY1 antag ctr,NPY-Y2 ant conf
N#Cc1ccsc1NC(=O)c1cccc([N+](=O)[O-])c1,5,-11,2,/,/,/
COc1ccc(S(=O)(=O)N2CCC(CN3C(=O)c4cccc5cccc(c45)C3=O)CC2)cc1,-5,-48,6,23*,8,15
CCOCCCNCc1cc(Cl)cc(Cl)c1OCC,3,-11,12,/,/,/
Cc1cc(C)nc(N/N=C/C2=C(N3CCOCC3)C(=C/c3ccccc3)/CC2)n1,6,0,17,76*,56*,72*
COc1ccc(-n2c(COc3cccc4ccccc34)nnc2SCC#N)cc1,-3,-17,16,18*,6,6
O=C(c1cc(-c2cccs2)on1)N1CCc2ccccc2C1,-6,-33,14,29*,17,17
C=CCn1c(C(C)NC(=O)c2cccs2)n[nH]c1=S (configuration not stated),-3,14,2,10,/,/
CC(=O)c1sc(NC(=O)c2cc3c(C)nn(-c4ccccc4)c3s2)nc1C,-11,2,-1,3,/,/
Cc1onc(-c2ccccc2Cl)c1C(=O)Nc1sc2c(c1C#N)CCC2,-79,-51,3,26*,9,18*
O=C(/C=C/c1cccc2ccccc12)c1ccncc1,8,-4,-4,20*,11,19*
CCOC(=O)c1cccc(NC(=O)CSc2nnc(COc3ccc(Cl)cc3)o2)c1,-14,-4,7,0,/,/
COc1ccc(C2Nc3ccccc3C(=O)N2Cc2ccco2)cc1COc1ccccc1F (configuration not stated),-13,-12,19,25*,6,11
COC(=O)CN1C(=S)N(c2ccc(F)cc2)C(=O)C1CC(=O)Nc1ccc(F)cc1 (configuration not stated),26,11,/,/,/,/
O=C(Cn1c(N2CCN(c3ccccc3)CC2)nc2ccccc21)c1ccccc1,2,4,-4,18*,-4,-5
COC(=O)c1ccc(OC)c(CSc2nnc(COc3ccc(Cl)cc3)o2)c1,-4,-31,9,27*,25*,19*
CC(C)(C)CC(C)(C)NCC(O)COc1c(F)cc(Br)cc1F (configuration not stated),6,-21,7,5,/,/
CCOC(=O)N(NC(=O)C(O)(CC(C)C)CC(C)C)c1ccccc1,-3,-13,13,8,/,/
O=C(CNc1ccc2c(c1)OCO2)N/N=C\c1ccccc1Cl,-9,-42,10,40*,4,9
CCOc1ccc(-n2c(-c3ccccc3)nnc2-c2ccccc2)cc1,-24,-32,10,21*,7,15
CO/N=C(/CS(=O)Cc1ccc(Cl)cc1)c1ccc(Cl)cc1 (configuration not stated),-16,5,14,18*,10,3
CCC(=O)c1ccc(OCC(O)CN2CCN(C(c3ccccc3)c3ccccc3)CC2)cc1 (configuration not stated),-23,-11,9,2,/,/
O=C(Nc1ccc(F)cc1F)N1CCCN(c2ccc([N+](=O)[O-])cn2)CC1,-8,8,/,/,/,/
Cc1cc(C(F)(F)F)n2nc(-c3sccc3-n3cccc3)cc2n1,-15,-9,5,1,/,/
CCCCC(=O)N/N=C/c1ccc(N2CCOCC2)c([N+](=O)[O-])c1,-6,-32,0,21*,8,17*
O=C(N/N=C/c1ccco1)c1cc(Br)ccc1OCc1ccccc1,-19,-53,10,10,/,/

# Screening results (PubChem)
